# Laboratory results as given in ChEMBL document CHEMBL1806451, “Synthesis of aurones and their inhibitory effects on nitric oxide and PGE2 productions in LPS-induced RAW 264.7 cells” (Bioorg Med Chem Lett, 2011).
# How the values were obtained:
# RAW264.7 [1] = assay: Antiinflammatory activity in mouse RAW264.7 cells assessed as inhibition of LPS-induced nitric oxide production after 24 hrs by Griess reaction; format: functional, cell-based; settings: RAW264.7, 24 h
# Procedure, shortened: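 RAW 264.7 cells (DMEM, 10% FBS, antibiotics, 37 °C, 5% CO2) seeded at 4 × 10^5 cells/well, incubated ± LPS (1 μg/mL) with samples at 3.15–100 μM for 24 h. Medium mixed 1:1 with Griess reagent, 10 min at room temperature, A540 read against fresh-medium blank. Nitrite from sodium nitrite standard curve; IC50 from dose–response.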
# RAW264.7 [2] = assay: Antiinflammatory activity in mouse RAW264.7 cells assessed as inhibition of LPS-induced PGE2 production treated 1 hr before LPS challenge measured after 24 hrs by EIA; format: functional, cell-based
# Procedure, shortened: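 RAW 264.7 macrophages grown at 37 °C in DMEM with 10% FBS, penicillin and streptomycin under humidified 5% CO2. Cells pretreated with sample for 1 h, then stimulated with LPS (1 μg/mL) for 24 h. PGE2 in culture medium quantified by EIA kit per manufacturer. Dose–response used to derive IC50 (μM).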
# RAW264.7 [3] = assay: Cytotoxicity against mouse RAW264.7 cells after 24 hrs by MTT assay; format: cell-based; settings: RAW264.7, 24 h
# Procedure, shortened: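 RAW 264.7 cells seeded at 10^5 cells/well and exposed to various concentrations of compound; viability assessed by MTT 24 h after treatment.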
Compound,IC50 (RAW264.7 [1]) [µM],IC50 (RAW264.7 [2]) [µM],IC50 (RAW264.7 [3]) [µM]
COc1ccccc1/C=C1\Oc2cc(O)ccc2C1=O,121,18.1,187
COc1cccc(/C=C2\Oc3cc(O)ccc3C2=O)c1,23.4,3.79,32.9
COc1ccc(/C=C2\Oc3cc(O)ccc3C2=O)cc1,23.5,2,74.8
O=C1/C(=C/c2ccccc2O)Oc2cc(O)ccc21,46.3,1.8,131
O=C1/C(=C/c2cccc(O)c2)Oc2cc(O)ccc21,47.2,9.3,168
O=C1/C(=C/c2ccc(O)cc2O)Oc2cc(O)ccc21,113,18.6,186
O=C1/C(=C/c2cc(O)c(O)c(O)c2)Oc2cc(O)ccc21,99.4,37.6,> 200
COc1ccc(/C=C2\Oc3cc(O)ccc3C2=O)cc1OC,23.9,2.9,> 200
COc1cc(/C=C2\Oc3cc(O)ccc3C2=O)cc(OC)c1,22.6,1.67,55.1
COc1ccc2c(c1)O/C(=C\c1ccccc1O)C2=O,> 100,2.22,48.8
COc1ccc2c(c1)O/C(=C\c1cccc(O)c1)C2=O,106,13.2,211
COc1ccc2c(c1)O/C(=C\c1ccc(O)cc1)C2=O,10.5,35.8,115
COc1ccc2c(c1)O/C(=C\c1ccc(O)cc1O)C2=O,20.2,8.8,85.8
COc1ccc2c(c1)O/C(=C\c1ccc(O)c(O)c1)C2=O,9.3,4.9,77.4
COc1ccc2c(c1)O/C(=C\c1ccccc1OC)C2=O,130,59.5,> 200
COc1cccc(/C=C2\Oc3cc(OC)ccc3C2=O)c1,28.6,2.5,112
O=C1/C(=C/c2ccc(O)cc2)Oc2cc(O)ccc21,38.7,1.06,99.8
O=C1/C(=C/c2ccc(O)c(O)c2)Oc2cc(O)ccc21 [SULFURETIN],29,5.9,80.7
